# Legend:
# [1] = Evaluated for the dissociation constant; format: ADME; conditions: read-out: pKa2
# Human alphaherpesvirus 1 [2] = test: Evaluated for the antiviral activity against Herpes simplex virus type 1 (HSV-1) strain BWS by the plaque reduction assay; format: functional; conditions: read-out: ID50 (the source's name)
# Summary of the method: (§1)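 Plaque reduction in Vero cells: about 50 PFU HSV per well adsorbed 1 h with intermittent shaking. Inoculum removed; 10% EMEM with 2-fold drug dilutions added in triplicate, with no-drug virus controls. 48 h at 37 °C, 5% CO2, then Giemsa stain and plaque count. ID50 is the concentration giving 50% plaque reduction versus control.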
# Human alphaherpesvirus 2 [3] = test: Evaluated for the antiviral activity against Herpes simplex virus type 2 (HSV-2) strain G by the plaque reduction assay; format: functional; conditions: read-out: ID50 (the source's name); summary of the method: as §1
# Vero = test: Evaluated for the antiviral activity against Vero cells by proliferation assays (in uninfected cells); format: functional; conditions: Chlorocebus sabaeus, read-out: ID50 (the source's name)
# Summary of the method: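 Cell proliferation assay in uninfected Vero cells; ID50 in µg/mL.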
# guanylate kinase = test: Evaluated for the kinetic parameter Km, with bovine brain guanylate kinase.; format: ADME, Bos taurus; conditions: cattle
# [4] = Evaluated for the rate of phosphorylation with bovine brain guanylate kinase.; format: ADME, Bos taurus; conditions: cattle
# CCRF-CEM [5] = test: Evaluated for the anticellular activity against CEM cells; format: functional; conditions: Homo sapiens, read-out: ID50 (the source's name)
# Summary of the method: (§2)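 CEM cells, uninfected; cell count by dye exclusion; ID50 in µg/mL.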
# Human betaherpesvirus 5 [6] = test: Evaluated for the antiviral activity against Human cytomegalovirus (HCMV) strain AD-169 by the plaque reduction assay; format: functional; conditions: read-out: ID50 (the source's name)
# Summary of the method: (§3)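 HCMV AD169 grown and titered at 37 °C in MRC-5 human embryonic lung diploid cells. Plaque reduction assay in MRC-5 with 2-fold drug dilutions in triplicate and no-drug virus controls. ID50 is the concentration reducing plaques by 50% versus control.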
# Human alphaherpesvirus 1 [7] = test: (§4) Evaluated for the antiviral activity against Herpes simplex virus type 1 (HSV-1).; format: organism-based; conditions: read-out: ID50 (the source's name); summary of the method: as §1
# [8] = test system: Human immunodeficiency virus 1; test: Evaluated for the antiretroviral activity against Human immunodeficiency virus type 1; format: functional; conditions: read-out: ID50 (the source's name)
# Summary of the method: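 CEM-F cells infected with about 30 TCID50 of HIV (LAV strain) for 45 min at 37 °C. Compound added at various concentrations, then 8-day incubation. p24 gag protein in culture supernatant measured by enzyme-capture ELISA. ID50 (µg/mL) is the dose inhibiting 50% of virus expression.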
# [9] = test system: Rauscher murine leukemia virus; test: Evaluated for the antiretroviral activity against Rauscher murine leukemia virus (R-MuLV); format: functional; conditions: read-out: ID50 (the source's name)
# Summary of the method: (§5)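 Rauscher murine leukemia virus tested by UV-XC plaque assay; ID50 in µg/mL.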
# Human alphaherpesvirus 2 [10] = test: Evaluated for the antiviral activity against Herpes simplex virus type 2 (HSV-2) with strain G by the plaque reduction assay; format: functional; conditions: read-out: ID50 (the source's name); summary of the method: as §1
# Bos taurus = species on record: Bos taurus; test: Evaluated for the rate of phosphorylation with bovine brain guanylate kinase; format: ADME; conditions: cattle, in vivo
# Human betaherpesvirus 5 [11] = test: Evaluated for the antiviral activity against Human cytomegalovirus (HCMV) with strain AD-169 by the plaque reduction assay; format: functional; conditions: read-out: ID50 (the source's name); summary of the method: as §3
# CCRF-CEM [12] = test: Evaluated for the anticellular activity against CEM cells by dye-exclusion method; format: functional; conditions: Homo sapiens, read-out: ID50 (the source's name); summary of the method: as §2
# Human alphaherpesvirus 1 [13] = test: as §4; format: functional; conditions: read-out: ID50 (the source's name); summary of the method: as §1
# [14] = test system: Rauscher murine leukemia virus; test: Evaluated for the antiretroviral activity against Rauscher-murine leukemia virus (R-MuLV); format: functional; conditions: read-out: ID50 (the source's name); summary of the method: as §5
# [15] = Evaluated for the second dissociation constant; format: ADME; conditions: read-out: pKa2
SMILES,pKa [1],IC50 (Human alphaherpesvirus 1 [2]),IC50 (Human alphaherpesvirus 2 [3]),IC50 (Vero),Km (guanylate kinase),IC50 [8],also measured
Nc1nc(O)c2ncn(CCCC(F)(F)P(=O)(O)O)c2n1,5.52,> 100 µg/mL,> 100 µg/mL,100 µg/mL,,,
Nc1nc(O)c2ncn(CCCOCP(=O)(O)O)c2n1,,65.5 µg/mL,> 100 µg/mL,76 µg/mL,4.7 mM,7.8 µg/mL,Relative Vmax [4]: 0.0024; IC50 (CCRF-CEM [5]): > 100 µg/mL; IC50 (Human betaherpesvirus 5 [6]): 6 µg/mL; IC50 (Human alphaherpesvirus 1 [7]): 65.5 µg/mL; IC50 [9]: 0.04 µg/mL
Nc1nc(O)c2ncn(CCCCP(=O)(O)O)c2n1,7.08,> 100 µg/mL,,100 µg/mL,,,IC50 (Human alphaherpesvirus 2 [10]): > 100 µg/mL
Nc1nc(O)c2ncn(CCSCP(=O)(O)O)c2n1,6.59,> 100 µg/mL,> 100 µg/mL,100 µg/mL,,,
CC(COCP(=O)(O)O)n1cnc2c(O)nc(N)nc21 (stereo not drawn),,2.92 µg/mL,,60 µg/mL,3.9 mM,8.4 µg/mL,Relative Vmax (Bos taurus): 0.073; IC50 (Human betaherpesvirus 5 [11]): 0.4 µg/mL; IC50 (Human alphaherpesvirus 1 [7]): 3 µg/mL; IC50 (Human alphaherpesvirus 2 [10]): 3.29 µg/mL; IC50 (CCRF-CEM [12]): > 100 µg/mL
Nc1nc2c(ncn2COCCP(=O)(O)O)c(=O)[nH]1,6.76,> 100 µg/mL,,100 µg/mL,,,IC50 (Human alphaherpesvirus 1 [7]): > 145 µg/mL; IC50 (Human alphaherpesvirus 2 [10]): > 100 µg/mL
Nc1nc(O)c2ncn(CCCCOCP(=O)(O)O)c2n1,,> 100 µg/mL,> 100 µg/mL,100 µg/mL,,,IC50 (Human alphaherpesvirus 1 [7]): > 145 µg/mL
Nc1ncnc2c1ncn2CCCOCP(=O)(O)O,,> 100 µg/mL,> 100 µg/mL,100 µg/mL,,,
Nc1nc2c(ncn2[C@H]2C[C@H](O)[C@@H](COP(=O)(O)O)O2)c(=O)[nH]1,,,,,1.2 mM,,Relative Vmax [4]: 14
Nc1nc2c(ncn2COCCO)c(=O)[nH]1 [ACYCLOVIR],,0.5 µg/mL,2.4 µg/mL,100 µg/mL,,,IC50 (Human betaherpesvirus 5 [6]): 38.4 µg/mL
Nc1ncnc2c1ncn2CCOCP(=O)(O)O [ADEFOVIR],,21 µg/mL,9.4 µg/mL,> 100 µg/mL,,3 µg/mL,IC50 (Human betaherpesvirus 5 [6]): 0.93 µg/mL; IC50 [9]: 0.05 µg/mL; IC50 (CCRF-CEM [12]): > 100 µg/mL
Nc1nc2c(ncn2[C@@H]2O[C@H](COP(=O)(O)O)[C@H](O)[C@@H]2O)c(=O)[nH]1 [E626],,,,,3.3 mM,,Relative Vmax [4]: 100
Nc1nc2c(ncn2CCOCP(=O)(O)O)c(=O)[nH]1 [GS-438],6.52,0.08 µg/mL,0.69 µg/mL,5 µg/mL,2.7 mM,> 10 µg/mL,Relative Vmax [4]: 0.11; IC50 (CCRF-CEM [5]): 10 µg/mL; IC50 (Human betaherpesvirus 5 [6]): 0.04 µg/mL; IC50 (Human alphaherpesvirus 1 [13]): 0.1 µg/mL; IC50 [14]: 0.001 µg/mL
Cc1cn([C@H]2C[C@H](O)[C@@H](COP(=O)(O)O)O2)c(=O)[nH]c1=O [THYMIDINE MONOPHOSPHATE],,,,,,,pKa [15]: 6.5
Cc1cn([C@H]2C[C@H](N=[N+]=[N-])[C@@H](CO)O2)c(=O)[nH]c1=O [ZIDOVUDINE],,,,,,0.05 µg/mL,IC50 [9]: 0.001 µg/mL; IC50 (CCRF-CEM [12]): > 50 µg/mL

# — ChEMBL document CHEMBL1124745, “Acyclic purine phosphonate analogues as antiviral agents. Synthesis and structure-activity relationships” (J Med Chem, 1990)
